Calls of active or inactive are those of the source. No cut-off for these calls is given here.
Legend:
H9c2 [1] = experiment: Anti-oxidative effect in rat H9c2 cells assessed as reduction in H2O2-induced MnSOD activity at 10 uM preincubated for 4 hrs followed by H2O2 stimulation for 1 hr by WST-8 assay; format: functional, cell-based; conditions: time 5.0 hrs
Method in brief: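 H9c2 cells (ATCC) grown in high-glucose DMEM with 10% FBS at 37 °C, 5% CO2, used at 80-90% confluence and serum-starved 12 h. Compound given 4 h, then medium replaced by DMEM with 500 nM H2O2 for 1 h. Lysate spun 15,000g for 15 min. Cu/Zn SOD blocked with 1 mmol/L KCN, MnSOD read by WST-8 kit, expressed as U/mg protein.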

Mus musculus [2] = experiment: (§1) Cardioprotective activity in C57BL/6J mouse model of LAD coronary artery ligation-induced acute myocardial infarction assessed as reduction in apoptosis of cardiomyocytes at 10 mg/kg, ip pretreated for 7 consecutive days followed by LAD coronary artery ligation after compound treatment for another 3 days by TUNEL staining based assay; format: functional, organism-based; conditions: time 10.0 day
Method in brief: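 C57BL/6J mice, 8 weeks old, given compound i.p. in saline vehicle daily for 7 days, then permanent LAD ligation with body temperature held at 37 °C. Dosing continued 3 more days until sacrifice. Sections treated with proteinase K, then TdT reaction 30 min at 37 °C and DAPI counterstain. TUNEL-positive nuclei in border area counted as % of DAPI nuclei, N = 4 per group.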

H9c2 [3] = experiment: Antiapoptotic activity in rat H9c2 cells assessed as reduction in H2O2-induced mitochondrial membrane potential loss at 10 uM preincubated for 4 hrs followed by H2O2 stimulation for 1 hr by JC1 staining based fluorescence microscopic analysis; format: functional, cell-based; conditions: time 5.0 hrs
Method in brief: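 Pretreatment 4 h before 400 nM H2O2. Cells washed in cold PBS pH 7.4 and loaded with 0.5 μg/mL JC-1 for 40 min at 37 °C, washed, then viewed at once by fluorescence microscopy. Monomer read at ex 490/em 535 nm, aggregate at ex 525/em 600 nm. Ratio taken from three independent fields per group, mean ± SD.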

H9c2 [4] = experiment: Antiapoptotic activity in rat H9c2 cells assessed as restoration of H2O2-induced bcl-2 downregulation at 10 uM preincubated for 4 hrs followed by H2O2 stimulation for 1 hr by Western blotting analysis; format: functional, cell-based; conditions: time 5.0 hrs
Method in brief: (§2)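 Serum-starved (12 h) H9c2 cells were pretreated 4 h, then exposed to 500 nM H2O2 in DMEM for 1 h. Lysis on ice with protease/phosphatase inhibitors, then 13,000 g at 4 °C for 15 min. 20 μg protein run on 8-12% SDS-PAGE and blotted to PVDF. Probed overnight at 4 °C for caspase-3, pro-caspase-3, Bcl-2 and GAPDH, with chemiluminescent detection.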

H9c2 [5] = experiment: Antiapoptotic activity in rat H9c2 cells assessed as reduction in H2O2-induced caspase-3 activation at 10 uM preincubated for 4 hrs followed by H2O2 stimulation for 1 hr by Western blotting analysis; format: functional, cell-based; conditions: time 5.0 hrs; method in brief: as §2
[6] = Oral bioavailability in Sprague-Dawley rat measured upto 24 hrs by LC-MS/MS analysis; format: ADME, organism-based; conditions: in vivo
H9c2 [7] = experiment: Antioxidant activity in rat H9c2 cells assessed as protection against H2O2-induced hypoxic injury by measuring cell viability preincubated for 4 hrs followed by H2O2 stimulation for 1 hr by MTT assay relative to control; format: functional; conditions: time 5 hrs, read-out: ED50 (the source's name)
Method in brief: (§3)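 ED50 taken from log dose against % viability. Viability also reported at the EC50 concentration. Means ± SEM from three independent experiments.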

[8] = Half life in po dosed Sprague-Dawley rat measured upto 24 hrs by LC-MS/MS analysis; format: ADME, organism-based; conditions: in vivo
Mus musculus [9] = experiment: as §1, with “myocardial infarct size” for “apoptosis of cardiomyocytes”, “TTC” for “TUNEL”; format: functional, organism-based; conditions: time 10.0 day
Method in brief: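 Male/female not stated; 8-week C57BL/6J mice given daily ip doses in saline vehicle for 7 d, then permanent LAD ligation, with dosing continued 3 more days to sacrifice. Under isoflurane, hearts perfused with saline plus 40 mM KCl, cut into 4-5 transverse slices, stained with 1% TTC pH 7.4 at 37 °C for 20 min, formalin-fixed; infarct area by planimetry as % of LV area; N = 6-7 per group.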

H9c2 [10] = experiment: Antioxidant activity in rat H9c2 cells assessed as protection against H2O2-induced hypoxic injury by measuring cell viability at 10 uM preincubated for 4 hrs followed by H2O2 stimulation for 1 hr by MTT assay relative to control; format: functional
Method in brief: (§4)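 H9c2 cells at 1 × 10^5 cells/mL, 100 μL per well in triplicate, left 18 h. Compound diluted in DMSO; DMSO alone as negative control. 4 h pretreatment, then 400 nM H2O2 for 1 h. Medium removed and MTT added for 2-4 h, formazan dissolved in DMSO, absorbance at 570 nm. Medium-only wells gave the blank.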

H9c2 [11] = experiment: Antioxidant activity in rat H9c2 cells assessed as protection against H2O2-induced hypoxic injury by measuring cell viability at ED50 concentration preincubated for 4 hrs followed by H2O2 stimulation for 1 hr by MTT assay relative to control; format: functional; conditions: time 5 hrs; method in brief: as §3
H9c2 [12] = experiment: Cytoprotective activity against H2O2-induced injury in rat H9c2 cells assessed as reduction in LDH release at 10 uM preincubated for 4 hrs followed by H2O2 stimulation for 1 hr by LDH assay; format: functional, cell-based; conditions: time 5.0 hrs
Method in brief: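 Cells at 5 × 10^4 per well in triplicate, 18 h, then 4 h compound and 1 h H2O2. Model wells had H2O2 without compound; controls had DMSO. 50 μL medium mixed with 2X LDH assay buffer, kept in the dark at 22-25 °C for 10-30 min, read at 490-520 nm. Activity blank-subtracted, normalised to BCA protein of the lysed cells, and expressed relative to model wells.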

H9c2 [13] = experiment: Antioxidant activity in rat H9c2 cells assessed as protection against H2O2-induced hypoxic injury by measuring cell viability at 1 uM preincubated for 4 hrs followed by H2O2 stimulation for 1 hr by MTT assay relative to control; format: functional; method in brief: as §4

For `COc1cc(C(=O)OCCCCNC(=N)N)cc(OC)c1O` [LEONURINE], the Activity (H9c2 [1]) was “Active”, the Activity (Mus musculus [2]) was “Active” and the Activity (H9c2 [3]) was “Active”. The Activity (H9c2 [4]) was “Active”, the Activity (H9c2 [5]) was “Active” and the bioavailability [6] was 1.78%. For the same compound, the EC50 (H9c2 [7]) was 0.192 µM, the half-life [8] was over 2 h and the Activity (Mus musculus [9]) was “Active”. The Activity (H9c2 [10]) was 62.7%, the Activity (H9c2 [11]) was 55.1% and the Activity (H9c2 [12]) was “inactive”. For the same compound, the Activity (H9c2 [13]) was 52.4%.
